High-throughput results (PubChem)
SUMO Mot1 rescue: inhibitors of SUMOylation pathway: yeast Mot1-301 growth rescue; 320,000 compounds, 1% hits; growth rescue, % at 18.8 µM; AID 2716; S. cerevisiae Mot1-301 growth rescue, ATP luminescence, 38.5C; percent above DMSO median, 100 means doubled;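 active = every valid replicate shows activation above 250% relative to neutral control wells; inactive = the rest, any valid replicate at or below 250%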
APOBEC3A inh: inhibitors of human APOBEC3A DNA deaminase; P31941; recombinant A3A, FAM/TAMRA ssDNA deamination fluorescence; inhibition, % at 20 µM; 330,000 compounds, 0.41% hits; AID 493011;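 active = at least 40% inhibition at 20 µM here, with at most 30% in a related deaminase screen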
APOBEC3G inh: inhibitors of human APOBEC3G DNA deaminase | Q9HC16 | recombinant A3G, ssDNA deamination FAM/TAMRA fluorescence | inhibition, % at 20 µM | 330,000 compounds, 0.28% hits;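 active = inhibition of at least 40% at 20 µM, with no more than 30% in the related APOBEC3A deaminase screen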
Target sequence (Q9HC16 whole entry, looked up): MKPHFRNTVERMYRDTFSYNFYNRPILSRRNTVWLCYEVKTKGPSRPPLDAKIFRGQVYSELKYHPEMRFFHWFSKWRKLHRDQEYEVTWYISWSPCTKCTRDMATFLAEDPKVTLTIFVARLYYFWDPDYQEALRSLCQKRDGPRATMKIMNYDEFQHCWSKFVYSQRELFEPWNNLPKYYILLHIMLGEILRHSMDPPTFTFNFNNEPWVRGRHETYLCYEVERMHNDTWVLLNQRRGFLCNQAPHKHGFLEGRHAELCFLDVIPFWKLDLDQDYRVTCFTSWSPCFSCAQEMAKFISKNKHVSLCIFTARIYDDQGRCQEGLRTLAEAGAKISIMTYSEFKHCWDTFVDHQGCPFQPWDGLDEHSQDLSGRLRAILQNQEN
ARFGAP1 inhibitor: inhibitors of rat ARFGAP1; AID 651572; inhibition, % at 16.5 µM; Arfgap1-stimulated ARF1 GTP hydrolysis, GDP FP detection; 360,000 compounds, 0.26% hits; Q62848;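 active = inhibition above a per-plate limit, mean inhibition of low control wells plus 3 SD, cut at about 25% in these data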
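Assay system: purified rat His6-Arfgap1 residues 1-136 (GAP domain); Reagent: human Δ17 ARF1 bound to GTP; Dosing: 16.5 µM single point, 1.26% DMSO; Times: GTP hydrolysis reaction 2 h at 25 °C; Signal: FP, GDP Alexa 633 tracer displaced from anti-GDP antibody, 620/688 nm; Measure: % inhibition from polarization.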
Statin myotox sup: protects C2C12 myotubes from simvastatin toxicity; ATP luminescence, 48 h; scaled: DMSO 0, geranylgeraniol control 100; rescue of ATP level, % at 7.49 µM; AID 602340; 330,000 compounds, 0.78% hits;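 active = mean ATP rescue above about 67%, or every replicate alone reaching that limit, limit read from the data, passing the limit was not always enough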;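 also: myotubes were challenged with 10 µM simvastatin during compound exposure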
ASAP1 GAP inh: blocks human ASAP1-stimulated Arf1 GTP hydrolysis; AID 624377; inhibition, % at 16.5 µM; GDP FP detection; Q9ULH1; 360,000 compounds, 0.19% hits; in the data active = inhibition above about 25%
Yeast Mot1 SUMO: yeast SUMO pathway inhibition in dose response | 2,300 tested, under 10 active | S. cerevisiae Mot1-301 galactose growth, ATP luminescence, 24 h; -100 = growth of slx-deleted rescue strain | shares compounds with SUMO Mot1 rescue | growth activity, percent, % at 42 µM;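 active = Signal drops as the depositor expects, and the fitted half-maximal dose is no more than ten times the top valid tested dose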;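 also: more negative values mean stronger growth rescue toward the control strain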
A number is an active result; 0 = inactive; - = no result given; + = active, no number. The list is not random: actives were taken first. Their share in the collection is about 2.1%.

SMILES	SUMO Mot1 rescue	APOBEC3A inh	APOBEC3G inh	ARFGAP1 inhibitor	Statin myotox sup	ASAP1 GAP inh	Yeast Mot1 SUMO
CCCNC(=O)CN(c1ccc(F)cc1)S(=O)(=O)c1ccc2c(c1)OCCO2	847	0	0	0	0	0	0
CCC(=O)c1c[nH]c(C(=O)NCCCn2ccnc2)c1	+	0	0	0	0	0	0
O=C(OCC(=O)N1CCN(Cc2ccccc2)CC1)c1ccc(Cl)cc1	450	0	0	0	-	0	0
Cc1[nH]n(-c2ccccc2)c(=O)c1C(C[N+](=O)[O-])c1ccc(Br)cc1 (stereo not given)	524.3	0	0	0	-	0	0
Cc1ccc(-c2ccc3c(c2)O[C@@H](CN(C)CC2CC2)[C@@H](C)CN([C@@H](C)CO)S3(=O)=O)cc1	-	-	-	-	0	-	-
O=C(O)C1C2CCCCC2=C2CCCCC2C1C(=O)c1ccccc1 (stereo not given)	394	0	0	0	0	0	0
O=C(Nc1nnc(-c2ccco2)o1)c1ccc(S(=O)(=O)N2CCCC2)cc1	473.7	0	0	0	-	0	0
CC(C)C(=O)Nc1ccc(-c2nc3ncccc3o2)cc1	0	0	0	0	0	0	-
COc1ccc(CN2[C@@H](CO)[C@@H]3c4ccccc4N(C(=O)CC(F)(F)F)C[C@@H]32)cc1	-	-	-	-	0	-	-
CCN1[C@@H]2c3ccc(C4=CCCCC4)c(=O)n3C[C@H]1[C@H](CO)[C@H]2C(=O)N1CCCCC1	-	-	-	-	0	-	-
CC/C(=N\O)c1ccc(OC)c(OC)c1	0	0	0	0	-	0	-
CN(C)S(=O)(=O)n1cc(/C=C(\NC(=O)c2ccccc2F)C(=O)NCCN2CCOCC2)c2ccccc21	-	-	-	0	0	0	-
COc1ccc(NC(=O)Nc2ccc3c(c2)C(=O)N([C@H](C)CO)C[C@H](C)[C@H](CN(C)C(=O)NC(C)C)O3)cc1	-	-	-	-	0	-	-
CC(C)CN(C(=O)c1ccco1)C1CCS(=O)(=O)C1 (stereo not given)	0	0	0	0	0	0	-
